Test results reported in ChEMBL document CHEMBL4270612, “Discovery of dual GyrB/ParE inhibitors active against Gram-negative bacteria” (Eur J Med Chem, 2018).
Converted amounts (≈) assume the structure as drawn.

What was measured:
[1] = target: DNA gyrase subunit B (Escherichia coli, UniProt P0AES6); assay: Inhibition of Escherichia coli GyrB (1 to 220 residues) expressed in Escherichia coli BL21(DE3)
[2] = target: DNA topoisomerase 4 subunit B (Escherichia coli K-12, UniProt P20083); assay: Inhibition of Escherichia coli ParE
[3] = test system: Pseudomonas aeruginosa; assay: Antibacterial activity against Pseudomonas aeruginosa PAO1 after 24 hrs by broth microdilution method; type: functional; details: PAO1, 24 h
Method in brief: (§1)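 Broth microdilution per CLSI. Bacterial suspension adjusted to 1×10^6 CFU/mL in cation-adjusted Mueller–Hinton broth and mixed 1:1 with 2-fold serial compound dilutions. Final DMSO 2.5% v/v. Plates incubated at 35 °C with shaking at 140 rpm for 24 h.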

[4] = test system: Escherichia coli; assay: Antibacterial activity against Escherichia coli after 24 hrs by broth microdilution method; type: functional; method in brief: as §1
[5] = test system: Acinetobacter baumannii; assay: Antibacterial activity against Acinetobacter baumannii ARC3495 after 24 hrs by broth microdilution method; type: functional; details: ARC3495, 24 h; method in brief: as §1
[6] = test system: Klebsiella pneumoniae; assay: Antibacterial activity against Klebsiella pneumoniae ARC1865 after 24 hrs by broth microdilution method; type: functional; details: ARC1865, 24 h; method in brief: as §1
[7] = test system: Haemophilus influenzae; assay: Antibacterial activity against Haemophilus influenzae ATCC 49247 after 24 hrs by broth microdilution method; type: functional; details: ATCC 49247, 24 h; method in brief: as §1
[8] = test system: Enterobacter cloacae; assay: Antibacterial activity against Enterobacter cloacae ARC3528 after 24 hrs by broth microdilution method; type: functional; details: ARC3528, 24 h; method in brief: as §1
[9] = test system: Staphylococcus aureus; assay: Antibacterial activity against Staphylococcus aureus ATCC 29213 after 24 hrs by broth microdilution method; type: functional; details: ATCC 29213, 24 h; method in brief: as §1
[10] = test system: Staphylococcus aureus; assay: Antibacterial activity against methicillin-resistant Staphylococcus aureus FQ-R after 24 hrs by broth microdilution method; type: functional
Method in brief: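 Broth microdilution per CLSI. Bacterial suspensions adjusted to 1×10^6 CFU/mL in cation-adjusted Mueller–Hinton broth, mixed 1:1 with 2-fold serial compound dilutions (final DMSO 2.5% v/v). Incubation 35 °C, 140 rpm, 24 h.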

[11] = test system: Streptococcus pyogenes; assay: Antibacterial activity against Streptococcus pyogenes ARC838 after 24 hrs by broth microdilution method; type: functional; details: ARC838, 24 h
Method in brief: (§2)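 Broth microdilution per CLSI. Bacterial suspension adjusted to 1×10^6 CFU/mL in cation-adjusted Mueller–Hinton broth and mixed 1:1 with 2-fold serial compound dilutions. Plates incubated at 35 °C with shaking at 140 rpm for 24 h.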

[12] = test system: Streptococcus pneumoniae; assay: Antibacterial activity against Streptococcus pneumoniae ATCC 49619 after 24 hrs by broth microdilution method; type: functional; details: ATCC 49619, 24 h; method in brief: as §1
[13] = test system: Enterococcus faecalis; assay: Antibacterial activity against Enterococcus faecalis ATCC 29212 after 24 hrs by broth microdilution method; type: functional; details: ATCC 29212, 24 h; method in brief: as §1
[14] = test system: Candida albicans; assay: Antifungal activity against Candida albicans ATCC 90028 after 24 hrs by broth microdilution method; type: functional; details: ATCC 90028, 24 h
[15] = test system: Pseudomonas aeruginosa; assay: Antibacterial activity against Pseudomonas aeruginosa ARC3505 after 24 hrs by broth microdilution method; type: functional; details: ARC3505, 24 h; method in brief: as §1
[16] = test system: Pseudomonas aeruginosa; assay: Antibacterial activity against Pseudomonas aeruginosa ARC3506 after 24 hrs by broth microdilution method; type: functional; details: ARC3506, 24 h; method in brief: as §1
[17] = test system: Pseudomonas aeruginosa; assay: Antibacterial activity against Pseudomonas aeruginosa ARC3511 after 24 hrs by broth microdilution method; type: functional; details: ARC3511, 24 h; method in brief: as §2
[18] = test system: Pseudomonas aeruginosa; assay: Antibacterial activity against Pseudomonas aeruginosa ARC3514 after 24 hrs by broth microdilution method; type: functional; details: ARC3514, 24 h; method in brief: as §2
[19] = test system: Pseudomonas aeruginosa; assay: Antibacterial activity against Pseudomonas aeruginosa ARC3611 after 24 hrs by broth microdilution method; type: functional; details: ARC3611, 24 h; method in brief: as §1
[20] = test system: Pseudomonas aeruginosa; assay: Antibacterial activity against Pseudomonas aeruginosa ARC3727 after 24 hrs by broth microdilution method; type: functional; details: ARC3727, 24 h; method in brief: as §2
[21] = test system: Pseudomonas aeruginosa; assay: Antibacterial activity against Pseudomonas aeruginosa ARC3729 after 24 hrs by broth microdilution method; type: functional; details: ARC3729, 24 h; method in brief: as §1
[22] = test system: Pseudomonas aeruginosa; assay: Antibacterial activity against Pseudomonas aeruginosa ARC3756 after 24 hrs by broth microdilution method; type: functional; details: ARC3756, 24 h; method in brief: as §2
[23] = test system: Pseudomonas aeruginosa; assay: Antibacterial activity against Pseudomonas aeruginosa ARC3925 after 24 hrs by broth microdilution method; type: functional; details: ARC3925, 24 h; method in brief: as §2
[24] = test system: Pseudomonas aeruginosa; assay: Antibacterial activity against Pseudomonas aeruginosa ARC4063 after 24 hrs by broth microdilution method; type: functional; details: ARC4063, 24 h; method in brief: as §2
[25] = test system: Pseudomonas aeruginosa; assay: Antibacterial activity against Pseudomonas aeruginosa ARC4068 after 24 hrs by broth microdilution method; type: functional; details: ARC4068, 24 h; method in brief: as §2
[26] = test system: Acinetobacter baumannii; assay: Antibacterial activity against Acinetobacter baumannii ARC2674 after 24 hrs by broth microdilution method; type: functional; details: ARC2674, 24 h; method in brief: as §1
[27] = test system: Acinetobacter baumannii; assay: Antibacterial activity against Acinetobacter baumannii ARC2675 after 24 hrs by broth microdilution method; type: functional; details: ARC2675, 24 h; method in brief: as §2
[28] = test system: Acinetobacter baumannii; assay: Antibacterial activity against Acinetobacter baumannii ARC2780 after 24 hrs by broth microdilution method; type: functional; details: ARC2780, 24 h; method in brief: as §2
[29] = test system: Acinetobacter baumannii; assay: Antibacterial activity against Acinetobacter baumannii ARC2781 after 24 hrs by broth microdilution method; type: functional; details: ARC2781, 24 h; method in brief: as §2
[30] = test system: Acinetobacter baumannii; assay: Antibacterial activity against Acinetobacter baumannii ARC2782 after 24 hrs by broth microdilution method; type: functional; details: ARC2782, 24 h; method in brief: as §1
[31] = test system: Acinetobacter baumannii; assay: Antibacterial activity against Acinetobacter baumannii ARC3484 after 24 hrs by broth microdilution method; type: functional; details: ARC3484, 24 h; method in brief: as §2
[32] = test system: Acinetobacter baumannii; assay: Antibacterial activity against Acinetobacter baumannii ARC3485 after 24 hrs by broth microdilution method; type: functional; details: ARC3485, 24 h; method in brief: as §1
[33] = test system: Acinetobacter baumannii; assay: Antibacterial activity against Acinetobacter baumannii ARC3486 after 24 hrs by broth microdilution method; type: functional; details: ARC3486, 24 h; method in brief: as §1
[34] = test system: Acinetobacter baumannii; assay: Antibacterial activity against Acinetobacter baumannii ARC3489 after 24 hrs by broth microdilution method; type: functional; details: ARC3489, 24 h; method in brief: as §1
[35] = test system: Acinetobacter baumannii; assay: Antibacterial activity against Acinetobacter baumannii ARC3492 after 24 hrs by broth microdilution method; type: functional; details: ARC3492, 24 h; method in brief: as §2
[36] = test system: Acinetobacter baumannii; assay: Antibacterial activity against Acinetobacter baumannii ARC3493 after 24 hrs by broth microdilution method; type: functional; details: ARC3493, 24 h; method in brief: as §1
[37] = test system: Acinetobacter baumannii; assay: Antibacterial activity against Acinetobacter baumannii ARC3513 after 24 hrs by broth microdilution method; type: functional; details: ARC3513, 24 h; method in brief: as §1
[38] = test system: Acinetobacter baumannii; assay: Antibacterial activity against Acinetobacter baumannii ARC3515 after 24 hrs by broth microdilution method; type: functional; details: ARC3515, 24 h; method in brief: as §1
[39] = test system: Acinetobacter baumannii; assay: Antibacterial activity against Acinetobacter baumannii ARC3657 after 24 hrs by broth microdilution method; type: functional; details: ARC3657, 24 h; method in brief: as §1
[40] = test system: Acinetobacter baumannii; assay: Antibacterial activity against Acinetobacter baumannii ARC3658 after 24 hrs by broth microdilution method; type: functional; details: ARC3658, 24 h; method in brief: as §1
[41] = test system: Acinetobacter baumannii; assay: Antibacterial activity against Acinetobacter baumannii ARC3659 after 24 hrs by broth microdilution method; type: functional; details: ARC3659, 24 h; method in brief: as §1
[42] = test system: Acinetobacter baumannii; assay: Antibacterial activity against Acinetobacter baumannii ARC3882 after 24 hrs by broth microdilution method; type: functional; details: ARC3882, 24 h; method in brief: as §1
[43] = Thermodynamic solubility of the compound at pH 7.4; type: physicochemical; details: buffer, BLD = below limit of detection
[44] = Protein binding in human plasma; type: ADME, cell-free; details: read-out: PPB (converted)
[45] = Growth inhibition of human A549 cells; type: cell-based

DNA topoisomerase 4 subunit B, sequence (P20083 whole entry): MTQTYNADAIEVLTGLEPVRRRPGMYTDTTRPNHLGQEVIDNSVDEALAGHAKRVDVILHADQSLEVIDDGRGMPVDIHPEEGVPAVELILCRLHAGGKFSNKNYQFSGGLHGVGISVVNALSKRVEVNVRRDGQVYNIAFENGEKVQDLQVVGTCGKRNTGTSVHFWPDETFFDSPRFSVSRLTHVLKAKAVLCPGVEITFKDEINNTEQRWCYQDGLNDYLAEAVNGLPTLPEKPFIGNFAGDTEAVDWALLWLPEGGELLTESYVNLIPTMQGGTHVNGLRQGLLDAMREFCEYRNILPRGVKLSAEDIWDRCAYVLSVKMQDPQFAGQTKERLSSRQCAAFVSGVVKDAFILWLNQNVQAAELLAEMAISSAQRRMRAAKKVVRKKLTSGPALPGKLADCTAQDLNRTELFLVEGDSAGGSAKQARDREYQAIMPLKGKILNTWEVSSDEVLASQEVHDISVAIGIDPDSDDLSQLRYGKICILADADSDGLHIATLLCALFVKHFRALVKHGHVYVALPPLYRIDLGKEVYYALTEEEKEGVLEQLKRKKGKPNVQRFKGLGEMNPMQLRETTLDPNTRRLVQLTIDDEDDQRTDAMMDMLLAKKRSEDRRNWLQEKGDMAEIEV

Molecule CCNC(=O)Nc1cc(-c2nc(C(F)(F)F)cs2)c(-c2cc3ncccc3nc2N2C3CCC2CN(C)C3)cn1 has an IC50 [1] of 7 nM, an IC50 [2] of 14 nM and an MIC [3] of 9.09 µg/mL (≈ 16 µM). For the same molecule, the MIC [4] was 2.27 µg/mL (≈ 3.99 µM), the MIC [5] was 2 µg/mL (≈ 3.52 µM) and the MIC [6] was 64 µg/mL (≈ 113 µM). The MIC [7] was 0.25 µg/mL (≈ 0.44 µM), the MIC [8] was > 64 µg/mL and the MIC [9] was < 0.06 µg/mL. For the same molecule, the MIC [10] was < 0.06 µg/mL, the MIC [11] was < 0.06 µg/mL and the MIC [12] was < 0.06 µg/mL. The MIC [13] was < 0.06 µg/mL, the MIC [14] was > 64 µg/mL and the MIC [15] was 32 µg/mL (≈ 56.3 µM). The MIC [16] was 16 µg/mL (≈ 28.1 µM), the MIC [17] was 8 µg/mL (≈ 14.1 µM) and the MIC [18] was 8 µg/mL (≈ 14.1 µM). The MIC [19] was 8 µg/mL (≈ 14.1 µM), the MIC [20] was 32 µg/mL (≈ 56.3 µM) and the MIC [21] was 8 µg/mL (≈ 14.1 µM). For the same molecule, the MIC [22] was 16 µg/mL (≈ 28.1 µM), the MIC [23] was 16 µg/mL (≈ 28.1 µM) and the MIC [24] was 16 µg/mL (≈ 28.1 µM). It also gave an MIC [25] of 16 µg/mL (≈ 28.1 µM), an MIC [26] of 4 µg/mL (≈ 7.03 µM) and an MIC [27] of 4 µg/mL (≈ 7.03 µM). It also gave an MIC [28] of 0.5 µg/mL (≈ 0.879 µM), an MIC [29] of 0.5 µg/mL (≈ 0.879 µM) and an MIC [30] of 2 µg/mL (≈ 3.52 µM). For the same molecule, the MIC [31] was 4 µg/mL (≈ 7.03 µM), the MIC [32] was 2 µg/mL (≈ 3.52 µM) and the MIC [33] was 2 µg/mL (≈ 3.52 µM). The MIC [34] was 2 µg/mL (≈ 3.52 µM), the MIC [35] was 2 µg/mL (≈ 3.52 µM) and the MIC [36] was 2 µg/mL (≈ 3.52 µM). For the same molecule, the MIC [37] was 8 µg/mL (≈ 14.1 µM), the MIC [38] was 4 µg/mL (≈ 7.03 µM) and the MIC [39] was 4 µg/mL (≈ 7.03 µM). For the same molecule, the MIC [40] was 2 µg/mL (≈ 3.52 µM), the MIC [41] was 2 µg/mL (≈ 3.52 µM) and the MIC [42] was 2 µg/mL (≈ 3.52 µM). The Therm_solubility [43] was “Bld”, the fraction unbound [44] was 0.03 and the GI50 [45] was > 25000 nM.
